Activity calls are given as the source filed them. No cut-off for these calls is given here.

The target in data set [1] is Hepatocyte growth factor receptor (Mus musculus) (UniProt P16056). As to the kind of experiment: Inhibition of TPR-MET autophosphorylation in mouse BaF3 cells after 4 hrs by Western blotting. It counts as cell-based. In a few lines: (§1)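 Exponentially growing cells were treated with compound for 4 h at 37 °C and lysed in SDS sample buffer. Lysates were run on 10% SDS-PAGE and blotted to nitrocellulose. Blots were probed for phospho-c-Met and total c-Met, with GAPDH as loading control, and detected by ECL.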

A short description of data set [2]: Clearance in mouse at 10 mg/kg, iv. The format is ADME, organism-based. Also on record: dose 10 mg/kg, route intravenous. As to conditions: in vivo. In a few lines:
(§2)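 Single iv dose of 10 mg/kg to mice, vehicle DMSO/Tween 80/normal saline. Clearance and half-life were derived from plasma concentration-time data. Average of three runs.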

Data set [3] can be described thus: Half life in mouse at 10 mg/kg, iv. It counts as ADME, organism-based. Details: dose 10 mg/kg, route intravenous. The note with it: in vivo. The method in brief:
as §2

Data set [4] is described as follows: Oral bioavailability in mouse at 20 mg/kg. The note with it: in vivo. It counts as ADME, organism-based.
In data set [5] the target is Macrophage-stimulating protein receptor (Homo sapiens, UniProt Q04912). Briefly: Inhibition of RON. The method in brief:
(§3)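 ELISA on plates precoated with 20 μg/mL poly(Glu,Tyr) 4:1. Buffer: 10 μM ATP, 50 mM HEPES pH 7.4, 50 mM MgCl2, 0.5 mM MnCl2, 0.2 mM Na3VO4, 1 mM DTT, compound in 1% DMSO. Purified kinase was added and incubated 60 min at 37 °C. Phosphotyrosine was detected with PY99 then HRP anti-mouse IgG, o-phenylenediamine, A490. IC50 was taken from inhibition curves.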

The target in data set [6] is Mast/stem cell growth factor receptor Kit (Homo sapiens, UniProt P10721). As to the kind of experiment: Inhibition of c-Kit. In a few lines: as §3
Data set [7] concerns the target Proto-oncogene tyrosine-protein kinase receptor Ret (Homo sapiens, UniProt P07949). Briefly: Inhibition of RET.
Data set [8] deals with Receptor tyrosine-protein kinase erbB-2 (Homo sapiens, UniProt P04626). Briefly: Inhibition of ErbB2. In a few lines: as §3
For data set [9], the target named is Tyrosine-protein kinase ABL1 (Homo sapiens, UniProt P00519). As to the kind of experiment: Inhibition of Abl. The method in brief:
as §3

Data set [10] deals with T1, Hepatocyte growth factor receptor (Homo sapiens, UniProt P08581). Briefly: Inhibition of c-Met phosphorylation in human H1993 cells at 0.5 uM after 4 hrs by Western blotting. It counts as cell-based. The method in brief: as §1
Data set [11] addresses T1, Hepatocyte growth factor receptor. Briefly: Inhibition of c-Met in human MKN45 cells assessed as AKT phosphorylation at 0.1 to 3 uM after 4 hrs by Western blotting. The format is cell-based. The note with it: MKN-45. The method in brief:
(§4)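 Exponentially growing cells were exposed to compound for 4 h at 37 °C and lysed in SDS sample buffer. Lysates were resolved on 10% SDS-PAGE and blotted. Blots were probed for phospho- and total ERK1/2 and AKT, with GAPDH loading control, and detected by ECL.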

Data set [12] deals with Hepatocyte growth factor receptor (Mus musculus) (UniProt P16056). As to the kind of experiment: Inhibition of TPR-c-Met phosphorylation expressed in mouse […] cells at 0.1 to 3 uM after 4 hrs by Western blotting. It counts as cell-based. In a few lines: as §1
In general terms: A western blot detects proteins with antibodies after separation by electrophoresis.

For data set [13] the target is unchanged. As to the kind of experiment: Inhibition of TPR-c-Met phosphorylation expressed in mouse […] cells assessed as AKT phosphorylation at 0.1 to 3 uM after 4 hrs by Western blotting. It counts as cell-based. In a few lines:
as §4

Data set [14] has the same target. As to the kind of experiment: Inhibition of TPR-c-Met phosphorylation expressed in mouse BAF3 cells assessed as AKT phosphorylation at 0.1 to 3 uM after 4 hrs by Western blotting. The format is cell-based. In a few lines:
as §4

For data set [15], the system named is MDA-MB-231. Briefly: Antiproliferative activity against human MDA-MB-231 cells after 72 hrs. The note with it: MDA-MB-231, 72 h.
The test system of data set [16] is MCF7. As to the kind of experiment: Antiproliferative activity against human MCF7 cells after 72 hrs. As to conditions: MCF7, 72 h.
Data set [17] deals with BXPC-3. As to the kind of experiment: Antiproliferative activity against human BxPC3 cells after 72 hrs. The note with it: BXPC-3, 72 h.
Data set [18] concerns Mus musculus. As to the kind of experiment: Toxicity in human U87MG cells xenografted nude mouse assessed as reduction of body weight at 100 mg/kg, ip qd for 14 days. The format is organism-based, U-87MG ATCC. Also on record: dose 100 mg/kg, route intraperitoneal. The note with it: in vivo, 336 h.
Data set [19] concerns the target Fibroblast growth factor receptor 1 (Homo sapiens, UniProt P11362). As to the kind of experiment: Inhibition of FGFR1.

Sequence of Hepatocyte growth factor receptor (Mus musculus) (P16056 whole entry): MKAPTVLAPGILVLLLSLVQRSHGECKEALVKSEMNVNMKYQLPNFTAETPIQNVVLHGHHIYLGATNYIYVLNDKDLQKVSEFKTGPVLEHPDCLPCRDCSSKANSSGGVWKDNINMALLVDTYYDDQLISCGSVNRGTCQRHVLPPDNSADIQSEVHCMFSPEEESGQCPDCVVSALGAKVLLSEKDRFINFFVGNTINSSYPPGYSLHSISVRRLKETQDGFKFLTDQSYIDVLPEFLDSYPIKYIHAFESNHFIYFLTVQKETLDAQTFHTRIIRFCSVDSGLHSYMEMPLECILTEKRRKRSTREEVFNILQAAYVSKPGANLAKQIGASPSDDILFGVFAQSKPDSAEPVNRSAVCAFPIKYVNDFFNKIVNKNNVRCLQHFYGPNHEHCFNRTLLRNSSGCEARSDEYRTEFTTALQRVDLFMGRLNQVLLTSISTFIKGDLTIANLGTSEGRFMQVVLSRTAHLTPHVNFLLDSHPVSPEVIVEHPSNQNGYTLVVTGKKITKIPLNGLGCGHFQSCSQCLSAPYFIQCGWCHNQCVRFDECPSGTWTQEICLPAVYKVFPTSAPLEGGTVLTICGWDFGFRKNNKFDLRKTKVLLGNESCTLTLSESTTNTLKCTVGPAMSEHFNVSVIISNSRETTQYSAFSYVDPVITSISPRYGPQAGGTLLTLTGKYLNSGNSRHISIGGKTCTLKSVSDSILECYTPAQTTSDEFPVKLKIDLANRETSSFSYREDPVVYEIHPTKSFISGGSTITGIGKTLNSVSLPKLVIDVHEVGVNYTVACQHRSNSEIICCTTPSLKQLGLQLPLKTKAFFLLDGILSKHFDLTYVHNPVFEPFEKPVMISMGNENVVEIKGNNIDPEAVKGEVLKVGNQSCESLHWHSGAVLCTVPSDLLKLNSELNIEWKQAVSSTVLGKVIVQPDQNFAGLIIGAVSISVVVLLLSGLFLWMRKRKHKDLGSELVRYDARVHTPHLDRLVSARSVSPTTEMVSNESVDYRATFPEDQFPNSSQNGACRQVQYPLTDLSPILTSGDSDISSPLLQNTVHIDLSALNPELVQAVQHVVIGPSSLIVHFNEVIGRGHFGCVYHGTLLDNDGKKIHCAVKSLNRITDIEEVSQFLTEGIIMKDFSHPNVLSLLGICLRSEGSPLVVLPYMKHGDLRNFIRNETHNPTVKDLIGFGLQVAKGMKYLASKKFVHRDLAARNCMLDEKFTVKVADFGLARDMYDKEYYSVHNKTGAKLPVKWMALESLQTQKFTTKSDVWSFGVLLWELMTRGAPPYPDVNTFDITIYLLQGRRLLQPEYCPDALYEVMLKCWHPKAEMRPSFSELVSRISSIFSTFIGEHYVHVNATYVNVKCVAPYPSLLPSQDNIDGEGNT
T1 sequence (P08581 whole entry): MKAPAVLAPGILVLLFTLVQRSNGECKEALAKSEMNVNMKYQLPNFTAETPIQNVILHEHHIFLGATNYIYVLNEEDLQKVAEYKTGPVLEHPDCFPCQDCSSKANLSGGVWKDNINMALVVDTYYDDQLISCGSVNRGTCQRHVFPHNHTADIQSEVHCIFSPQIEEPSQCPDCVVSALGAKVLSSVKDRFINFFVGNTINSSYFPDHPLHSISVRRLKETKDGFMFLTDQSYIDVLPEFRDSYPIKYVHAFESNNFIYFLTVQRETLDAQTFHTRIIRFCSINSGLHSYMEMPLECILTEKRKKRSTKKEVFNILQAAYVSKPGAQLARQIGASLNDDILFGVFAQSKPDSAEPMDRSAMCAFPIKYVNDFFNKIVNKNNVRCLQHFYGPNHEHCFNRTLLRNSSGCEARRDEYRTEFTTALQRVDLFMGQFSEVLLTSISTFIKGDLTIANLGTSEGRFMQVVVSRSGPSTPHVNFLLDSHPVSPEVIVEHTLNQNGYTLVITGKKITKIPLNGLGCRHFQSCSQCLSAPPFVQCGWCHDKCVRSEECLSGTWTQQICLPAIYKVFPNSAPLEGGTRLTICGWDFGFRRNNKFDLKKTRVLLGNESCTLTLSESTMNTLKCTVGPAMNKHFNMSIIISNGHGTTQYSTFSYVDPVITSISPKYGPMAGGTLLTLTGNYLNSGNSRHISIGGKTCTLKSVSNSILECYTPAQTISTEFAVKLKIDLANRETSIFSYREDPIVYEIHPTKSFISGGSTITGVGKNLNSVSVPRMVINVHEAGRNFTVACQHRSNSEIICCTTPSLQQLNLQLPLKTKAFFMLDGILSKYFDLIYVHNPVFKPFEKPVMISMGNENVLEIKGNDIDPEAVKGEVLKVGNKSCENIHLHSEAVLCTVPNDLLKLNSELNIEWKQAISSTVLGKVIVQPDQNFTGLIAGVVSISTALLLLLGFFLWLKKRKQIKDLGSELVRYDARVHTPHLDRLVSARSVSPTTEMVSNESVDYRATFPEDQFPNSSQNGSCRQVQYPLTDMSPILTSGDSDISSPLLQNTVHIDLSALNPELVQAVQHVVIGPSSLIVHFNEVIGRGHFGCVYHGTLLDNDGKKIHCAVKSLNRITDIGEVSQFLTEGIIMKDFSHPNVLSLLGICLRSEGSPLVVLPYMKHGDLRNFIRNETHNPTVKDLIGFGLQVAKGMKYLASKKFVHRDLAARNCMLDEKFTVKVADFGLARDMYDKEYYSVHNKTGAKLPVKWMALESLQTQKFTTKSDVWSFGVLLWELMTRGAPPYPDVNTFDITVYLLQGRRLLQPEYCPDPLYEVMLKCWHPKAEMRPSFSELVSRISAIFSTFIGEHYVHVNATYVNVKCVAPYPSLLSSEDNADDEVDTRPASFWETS
Sequence of Fibroblast growth factor receptor 1 (P11362 whole entry): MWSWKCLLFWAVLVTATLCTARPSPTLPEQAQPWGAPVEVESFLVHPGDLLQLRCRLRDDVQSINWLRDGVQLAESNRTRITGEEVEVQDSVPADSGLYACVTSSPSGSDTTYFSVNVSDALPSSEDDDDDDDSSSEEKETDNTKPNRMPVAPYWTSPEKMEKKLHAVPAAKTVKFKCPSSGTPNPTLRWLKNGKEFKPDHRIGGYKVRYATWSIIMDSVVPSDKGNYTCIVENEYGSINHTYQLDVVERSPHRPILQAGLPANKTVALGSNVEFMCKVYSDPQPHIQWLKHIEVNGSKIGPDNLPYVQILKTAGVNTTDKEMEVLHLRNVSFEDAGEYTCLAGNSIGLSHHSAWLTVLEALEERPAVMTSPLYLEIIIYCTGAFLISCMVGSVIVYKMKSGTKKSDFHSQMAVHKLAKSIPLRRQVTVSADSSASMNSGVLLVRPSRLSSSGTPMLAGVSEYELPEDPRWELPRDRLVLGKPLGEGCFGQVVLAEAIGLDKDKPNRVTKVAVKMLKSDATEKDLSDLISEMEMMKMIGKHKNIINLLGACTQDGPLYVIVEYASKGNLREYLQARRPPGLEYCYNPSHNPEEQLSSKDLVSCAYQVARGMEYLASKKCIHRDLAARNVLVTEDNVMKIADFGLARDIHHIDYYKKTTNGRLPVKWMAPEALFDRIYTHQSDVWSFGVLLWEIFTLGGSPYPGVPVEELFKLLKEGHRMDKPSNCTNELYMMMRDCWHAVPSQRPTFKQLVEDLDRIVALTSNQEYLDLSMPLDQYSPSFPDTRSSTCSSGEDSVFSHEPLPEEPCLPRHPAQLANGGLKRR
Sequence of Mast/stem cell growth factor receptor Kit (P10721 whole entry): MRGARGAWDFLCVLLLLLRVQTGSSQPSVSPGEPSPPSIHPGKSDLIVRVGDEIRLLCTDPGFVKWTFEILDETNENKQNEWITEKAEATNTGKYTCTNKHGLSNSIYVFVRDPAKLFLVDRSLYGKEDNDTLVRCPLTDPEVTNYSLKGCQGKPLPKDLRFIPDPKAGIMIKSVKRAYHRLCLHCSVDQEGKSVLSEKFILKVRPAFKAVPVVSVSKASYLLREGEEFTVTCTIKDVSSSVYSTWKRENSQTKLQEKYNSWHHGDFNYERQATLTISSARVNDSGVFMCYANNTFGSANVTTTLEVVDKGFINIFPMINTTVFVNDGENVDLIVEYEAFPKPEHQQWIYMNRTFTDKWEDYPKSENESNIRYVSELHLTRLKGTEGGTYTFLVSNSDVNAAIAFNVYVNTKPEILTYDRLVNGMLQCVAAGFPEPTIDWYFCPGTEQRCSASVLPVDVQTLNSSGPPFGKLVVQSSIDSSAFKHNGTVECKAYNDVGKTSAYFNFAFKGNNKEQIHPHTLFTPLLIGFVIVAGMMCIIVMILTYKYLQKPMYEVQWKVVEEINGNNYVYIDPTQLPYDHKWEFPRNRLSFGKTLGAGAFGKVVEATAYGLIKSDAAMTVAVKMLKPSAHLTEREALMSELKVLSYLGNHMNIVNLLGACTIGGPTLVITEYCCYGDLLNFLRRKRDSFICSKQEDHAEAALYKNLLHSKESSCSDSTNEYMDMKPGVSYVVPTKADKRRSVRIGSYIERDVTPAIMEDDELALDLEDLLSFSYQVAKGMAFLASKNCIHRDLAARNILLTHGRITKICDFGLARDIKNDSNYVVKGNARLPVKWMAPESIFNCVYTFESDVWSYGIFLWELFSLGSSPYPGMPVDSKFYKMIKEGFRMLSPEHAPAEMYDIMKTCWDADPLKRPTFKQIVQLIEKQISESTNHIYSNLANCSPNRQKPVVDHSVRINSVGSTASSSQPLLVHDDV

In the case of `CC(=O)N1CCN(c2cnc3cc(C(F)(F)F)cc(NCc4cccc([N+](=O)[O-])c4)c3c2)CC1`, the inhibition entry in data set [1] was “Dose-dependent effect”. Besides, the clearance in data set [2] was 59.8 mL/min/kg. Further, the half-life in data set [3] was 3.25 h. This compound also came in with a bioavailability in [4] of 37.5%. Also, the IC50 in [5] is over 10 µM; in data set [6], over 10 µM; in data set [7], over 10 µM; in data set [8], over 10 µM; in data set [9] it was over 10 µM; in data set [15] it was at least 50 µM. The half-maximal inhibitory concentration (IC50) in [16] was 16 µM; in data set [17], 46 µM; in data set [19] it was over 10 µM. In addition, the inhibition entry in [10], in data set [11], in data set [12], in [13] and in data set [14] was “Active” throughout. The Activity result in data set [18] is listed as “Non-toxic”.

What is called clearance is the rate of elimination divided by the concentration. High values mean efficient removal, low ones inefficient removal. A word on the half-life: it is the time in which the quantity being followed falls by half. Lower therefore signals fast loss. By bioavailability is commonly meant dose-corrected exposure relative to a reference, in per cent. The low end stands for poor availability, the high end for good availability. What is called IC50 is the point on the concentration scale where inhibition reaches its midpoint. A high value points to weaker potency.

(Values after ChEMBL document CHEMBL1765011, “Synthesis and c-Met kinase inhibition of 3,5-disubstituted and 3,5,7-trisubstituted quinolines: identification of 3-(4-acetylpiperazin-1-yl)-5-(3-nitrobenzylamino)-7- (trifluoromethyl)quinoline as a novel anticancer agent” (J Med Chem, 2011).)
